Compounds with a hit are over-represented: about 3.1% of the library has one in this group of screens.
RAM network inh = yeast RAM network inhibition. inhibition, % at 50 µM. 1.8% of 190,000 active. S. cerevisiae dse1pr::URA3 reporter, 5-FOA growth OD615, 2 d; analog-sensitive cbk1-as2 kinase mutant strain;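 active = inhibition above a set limit, 3 SD over mean compound inhibition, cut at about 8.4% in these data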;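 note: inhibition rescues growth on 5-FOA so higher OD means more RAM inhibition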
Insulin prom up = MIN6 insulin promoter up-regulation; z-score at 5 µM; MIN6 insulin promoter-GFP reporter, high-content imaging; hits give high values; 0.3% of 190,000 active;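 active = z-score above 3 at 5 µM with at least 500 cells counted in the well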
Yeast life ext = extends the lifespan of yeast. inhibition of the nicotinamide effect, % at 10 µM. 0.68% of 130,000 active. S. cerevisiae growth with nicotinamide, OD615; deaD strain in restrictive glucose medium;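 active = inhibition above a set limit, placed 3 SD over the median of all compounds, cut at about 26% in these data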
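Assay system: engineered S. cerevisiae DeaD replicative-lifespan strain, galactose-grown log-phase cells; medium: restrictive CSMM-D dextrose medium; also added: nicotinamide, 1.5 mM, co-present with compound; schedule: 48 h compound exposure at 30 °C, humidified; detection: absorbance at 615 nm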
Insulin prom inh = TRM-6 insulin promoter activity inhibition | TRM-6 cells, insulin promoter-eGFP reporter, imaging; reporter expression induced with tamoxifen | inhibition, % at 2 µM | 0.9% of 130,000 active;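 active = inhibition above the mean plus 3 SD, with well images judged a real hit on visual review, cut at about 60% in these data, passing the limit was not always enough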
Yeast growth inh = chemicals that inhibit yeast BB579 growth in restrictive medium (lifespan-shortening candidates). S. cerevisiae BB579 growth, OD615, 48 h. inhibition, % at 10 µM. 0.51% of 140,000 active;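 active = inhibition above a set limit, 3 SD over the mean compound inhibition, cut at about 44% in these data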
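System: Saccharomyces cerevisiae DeaD strain BB579, replicative lifespan model yeast | Buffer or medium: Restrictive glucose-based CSMM-D medium | Times: 4 h preincubation and 48 h exposure at 30 °C | Detection: OD615 turbidity measurement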
A number is an active result; – = inactive; ? = inconclusive; · = no result given.

SMILES	RAM network inh	Insulin prom up	Yeast life ext	Insulin prom inh	Yeast growth inh
CC1(C)Cc2c(ccc3ccccc23)C(c2cc3ccccc3oc2=O)=N1	–	4.2	–	–	–
O=C(Nc1ccc2nc(-c3ccco3)[nH]c2c1)c1ccco1	–	–	–	82.1	–
CN(C)c1ccc(-c2nc3ccccn3c2/N=C/c2ccc(Br)cc2)cc1	–	–	–	–	–
Cc1cc(NC(=O)COc2ccc(Cl)cc2Cl)n(-c2ccccc2)n1	8.6	–	–	–	–
CS(=O)(=O)c1nc(-c2ccco2)cc(C(F)(F)F)n1	–	–	89	–	–
CCc1cc(-c2n[nH]c(C)c2Oc2ccc(C(C)C)cc2)c(O)cc1O	–	·	–	–	90
CC(=O)Nc1ccc(C(=O)CSc2nnnn2C2CCCC2)cc1	–	–	·	·	·
Cc1ccc(NC(=O)CSc2nc(C)c(C)c(C)n2)c([N+](=O)[O-])c1	8.5	–	–	–	–
C[C@H](NC(=O)Nc1cccc(Br)c1)C(=O)O	·	–	·	·	·
COc1ccc(O)c(CNn2c(-c3ccc(Br)cc3)nc3ccccc3c2=O)c1	–	–	·	–	·
CC(C)c1ccc(-c2noc(C3CCCN(C(=O)c4ccc(F)cc4F)C3)n2)cc1 (configuration not stated)	10	–	–	·	–
CCOC(=O)c1c(NC(=O)COC)sc(C)c1C	–	–	·	?	–
CCCCCSc1nc(O)cc(=O)[nH]1	–	–	58	–	–
O=C(CCc1[nH]c2ccccc2c1Sc1ccccc1)NCCO	–	–	–	–	–
CCCN1Cc2cccc(C(=O)NC3CCCC3)c2C1=O	–	–	–	94	–
CCCCC1=CC2=CC(=O)C(C)(OC(=O)CC)C(=O)C2=CN1CCc1ccc(Br)cc1 (configuration not stated)	·	–	·	·	·
CC(NC(=O)CCc1nnc(-c2ccc(-c3ccccc3)cc2)o1)c1nc2ccccc2[nH]1 (configuration not stated)	–	–	·	·	·
Cc1ccc(NCC(O)C(O)C(O)CO)cc1C (configuration not stated)	–	–	–	–	–
Cc1c(Cl)cccc1-n1c(SCC(=O)NCc2cccs2)nnc1-c1ccncc1	–	–	–	91	–
CC(=O)c1c(C)[nH]c(C(=O)OC2CCCCC2=O)c1C (configuration not stated)	–	–	142	–	–
COc1cccc(-c2nn(C)c3sc(C(=O)NCc4ccc(C)o4)cc23)c1	11	–	–	62	–
O=c1c2ccccc2nc(SCc2ccccc2)n1Cc1ccco1	–	–	–	·	–
COc1ccc2nc(SCC(=O)N3CCN(c4ccccc4F)CC3)c(C#N)cc2c1	·	·	·	–	·
C#CCn1c(-c2cccs2)nc2ccccc21	–	–	·	93	·
CC(=O)c1ccc(NC(=S)NN2C(C)CCCC2C)cc1 (configuration not stated)	–	–	·	·	·
SMILES	RAM network inh	Insulin prom up	Yeast life ext	Insulin prom inh	Yeast growth inh
Cc1cc2[nH]c(=O)c3ccccc3n2n1	–	–	–	83	–
CC(Sc1nc(-c2ccccc2)nc2c1COC(C)(C)C2)C(=O)N1CCOCC1 (configuration not stated)	–	–	–	–	–
O=C(Cc1cccs1)Nc1cccc(-c2ccc3nncn3n2)c1	8.5	–	·	–	·
CCOC(=O)c1c(O)c2ccccc2n(-c2ccccc2)c1=O	–	–	–	–	–
O=C(OCC(=O)N1CCCC1)c1cncc(Br)c1	–	–	–	100	–
Cc1cc(N2C(=O)CC(Cc3ccc(Cl)cc3)C2=O)no1 (configuration not stated)	–	–	–	–	–
Cc1nc2ccc(S(=O)(=O)NC(C(=O)NCc3ccco3)C(C)C)cc2s1 (configuration not stated)	–	–	–	·	–
COc1ccc(C(=O)On2c(-c3ccc(Br)cc3)nc3ccccc3c2=O)cc1	–	·	96	–	–
CCOC(=O)C1=C(NC(=S)NC(=O)c2ccccc2)c2ccccc2CC1(C)CC (configuration not stated)	11	–	–	–	–
O=C(NCCCN1CCN(c2ccccc2F)CC1)Nc1ccccc1[N+](=O)[O-]	–	–	·	78	·
O=C(CSc1nnc2ccccn12)NNC(=O)c1ccc(Br)cc1	–	–	·	·	·
O=C(CN(C1CCCCC1)C1CCCCC1)N1CCc2ccccc2C1	–	·	–	–	–
N/C(=N\OC(=O)c1cccs1)C1(c2ccc(Cl)cc2Cl)CC1	·	–	·	·	·
COc1cc(OC)c(-c2c3cc(O)c(=O)cc-3oc3cc(O)c(O)cc23)cc1OC	10	·	–	–	–
COc1ccc(C(CC(=O)O)NC(=O)c2ccccc2)cc1OC (configuration not stated)	–	–	–	–	–

Bioassay records deposited in PubChem by several laboratories.
